Published values of several laboratories.
CSNK1A1: Casein kinase I isoform alpha (CSNK1A1, Homo sapiens, UniProt P48729)
ADRB2: Beta-2 adrenergic receptor (ADRB2, Homo sapiens, UniProt P07550)
Trpc6: Short transient receptor potential channel 6 (Trpc6, Mus musculus, UniProt Q61143)
SETD7: Histone-lysine N-methyltransferase SETD7 (SETD7, Homo sapiens, UniProt Q8WTS6)
CYP1B1: Cytochrome P450 1B1 (CYP1B1, Homo sapiens, UniProt Q16678)
Akr1b1: Aldo-keto reductase family 1 member B1 (Akr1b1, Rattus norvegicus, UniProt P07943)
CNR2: Cannabinoid receptor 2 (CNR2, Homo sapiens, UniProt P34972)
MMP2: 72 kDa type IV collagenase (MMP2, Homo sapiens, UniProt P08253)
HDAC7: Histone deacetylase 7 (HDAC7, Homo sapiens, UniProt Q8WUI4)
P2RY6: P2Y purinoceptor 6 (P2RY6, Homo sapiens, UniProt Q15077)
SLC22A2: Solute carrier family 22 member 2 (SLC22A2, Homo sapiens, UniProt O15244)

Structure (SMILES)	target	assay	system	setting	IC50
CN1CCN(c2ccc(Nc3ncc4cc(C#N)c(=O)n(C5CCCC5)c4n3)cc2)CC1	CSNK1A1	enzyme activity, inhibitor			> 10 µM
CN(C)CCC1(c2ccc(Cl)cc2)Cc2ccccc2C(=O)O1 (stereo not drawn)	ADRB2	ligand displacement, radioligand		cell membranes	86.8 µM
O=C(c1ccc(Cl)s1)N(CCN1CCCC1)c1nc2ccccc2s1	Trpc6	calcium signal, fluorescence			8.8 µM
CCN(CC)CCNC(=O)c1cc(Cl)c(N)cc1OC	ADRB2	ligand displacement, radioligand		cell membranes	67.4 µM
O=C(OCc1ccccc1)c1ccc(O)cc1	SETD7	enzyme activity, inhibitor			> 333 µM
Cc1csc(COCC(=O)C23CC4CC(CC(C4)C2)C3)n1	11-beta-hydroxysteroid dehydrogenase 1 (HSD11B1, Homo sapiens, UniProt P28845)	enzyme activity in cells, inhibitor			0.071 µM
CC(C)=CCc1c(O)cc(O)c2c1O[C@H](c1ccc(O)cc1)CC2=O	CYP1B1	enzyme activity, inhibitor, fluorescence		15 min, pH 7.4	0.41 µM
COc1ccc2nc(/N=C3/NC(=O)C(=Cc4ccc(O)cc4)S3)sc2c1	Akr1b1	enzyme activity, inhibitor, absorbance		pH 6.2	1.3 µM
Cc1c(C(=O)NN2CCCCC2)nc(-c2ccc(Cl)cc2Cl)n1-c1ccc(OS(=O)(=O)CCC(F)(F)F)cc1	CNR2	GTPγS binding, antagonist		cell membranes	0.288 µM
Cc1cnc(-c2ccc(-c3ccc(NC(=O)Nc4c(F)cc(F)cc4F)cc3F)c3c2C(=O)NC3)[nH]1	Epithelial discoidin domain-containing receptor 1 (DDR1, Homo sapiens, UniProt Q08345)	enzyme activity, inhibitor			0.0538 µM
CC(C)(C)n1nc(-c2ccc3nc(OC4CC4)ccc3c2)c(C(N)=O)c1N	CSNK1A1	cell-free assay, inhibitor			> 10 µM
Cn1c(=O)c([N+](=O)[O-])c(Cl)c2ccccc21	Adenylate cyclase type 8 (Homo sapiens, UniProt P40145)	cAMP, inhibitor			1.6 µM
COc1ccc2c3ccnc(C(F)(F)F)c3n(CCCCN)c2c1	Serine/threonine-protein kinase haspin (HASPIN, Homo sapiens, UniProt Q8TF76)	enzyme activity, inhibitor, TR-FRET			0.1 µM
CCC1(c2ccc(C)cc2)C(=O)N(C(=O)OC(C)C)N1C(=O)OC(C)C (stereo not drawn)	Monoacylglycerol lipase ABHD6 (Abhd6, Mus musculus, UniProt Q8R2Y0)	enzyme activity, inhibitor			3 µM
COc1cc(N)c(Cl)cc1C(=O)NC1CCN(CCCOc2ccc(F)cc2)CC1OC (stereo not drawn)	ADRB2	ligand displacement, radioligand		cell membranes	587 µM
Cn1nc(C(=O)NCc2ccc(C(=O)O)cc2)cc1-c1ccc2[nH]c(-c3cccnc3)cc2c1	MMP2	enzyme activity, inhibitor			> 20 µM
CC[C@H](C)[C@H](NC(C)=O)C(=O)N[C@@H](CCC(=O)O)C(=O)N[C@H](C(=O)N[C@H](C=O)CC(=O)O)[C@@H](C)O	Caspase-2 (Homo sapiens, UniProt P42575)	enzyme activity, inhibitor			0.109 µM
O=S(=O)(Nc1ccc2cccc(O)c2n1)c1ccc(-c2ccccc2)cc1	MMP2	enzyme activity, inhibitor, fluorescence			48 µM
CCCC[C@H](NC(=O)C1CN(C)C1)c1ncc(-c2cc3ccccc3nc2OC)[nH]1	HDAC7	enzyme activity, inhibitor			> 30 µM
Cc1noc(-c2cc3cc(-c4nc(C(=O)NCc5ccncc5)[nH]c4C)ccc3[nH]2)n1	MMP2	enzyme activity, inhibitor			> 20 µM
O=[N+]([O-])C1=Cc2cc(C#Cc3ccc(F)cc3)ccc2OC1C(F)(F)F (stereo not drawn)	P2RY6	calcium signal, antagonist, fluorescence			4.4 µM
CC/C(=C(\c1ccc(O)cc1)c1ccc(OCCN(C)C)cc1)c1ccccc1	SETD7	enzyme activity, inhibitor			> 333 µM
O=C(Nc1ccc(Cl)cc1)Nc1cccc(-c2ccc[nH]2)c1	CNR2	calcium signal, antagonist			> 10 µM
NC(=O)c1ccc[n+]([C@@H]2O[C@H](COP(=O)([O-])OP(=O)(O)OC[C@H]3O[C@@H](n4cnc5c(N)ncnc54)[C@H](O)[C@@H]3O)[C@@H](O)[C@H]2O)c1	Protein mono-ADP-ribosyltransferase PARP6 (PARP6, Homo sapiens, UniProt Q2NL67)	enzyme activity, inhibitor			87 µM

Structure (SMILES)	target	assay	system	setting	IC50
Cc1noc(-c2cc3cc(-c4nc(C(=O)NCc5ccc(=O)[nH]c5)[nH]c4C)ccc3[nH]2)n1	MMP2	enzyme activity, inhibitor			> 24 µM
Cc1c(C(=O)N[C@H]2CCCC[C@H]2N)nc(-c2ccc(Cl)cc2Cl)n1-c1ccc(OS(=O)(=O)CCC(F)(F)F)cc1 (racemic)	CNR2	GTPγS binding, antagonist		cell membranes	0.805 µM
COc1ccc2nc(/N=C3/NC(=O)C(=Cc4ccccc4)S3)sc2c1	Akr1b1	enzyme activity, inhibitor, absorbance		pH 6.2	> 50 µM
Cc1noc(-c2cc3cc(-c4nc(C(=O)NCc5cccnc5)[nH]c4C)ccc3[nH]2)n1	MMP2	enzyme activity, inhibitor			> 20 µM
CCCC[C@H](NC(=O)[C@H](C)c1c(C)[nH]c2ccc(O)cc12)c1ncc(-c2cc3ccccc3nc2OC)[nH]1	HDAC7	enzyme activity, inhibitor			> 45 µM
CC[C@@H](C(=O)Nc1ccc(C(N)=O)c(F)c1)n1cc(OC)c(-c2cc(Cl)ccc2-n2cc(C(F)(F)F)nn2)cc1=O	Coagulation factor X (F10, Homo sapiens, UniProt P00742)	enzyme activity, inhibitor			1.7 µM
CCNC(=O)c1nc(-c2ccc3[nH]c(-c4nc(C)no4)cc3c2)c(C)[nH]1	MMP2	enzyme activity, inhibitor			> 20 µM
COc1ccc2nc(/N=C3/NC(=O)C(=Cc4ccc(Cl)cc4)S3)sc2c1	Akr1b1	enzyme activity, inhibitor, absorbance		pH 6.2	3.99 µM
CN1[C@@H]2CC[C@H]1C[C@@H](OC(=O)c1c[nH]c3ccccc13)C2	ADRB2	ligand displacement, radioligand		cell membranes	37.7 µM
COc1c(OCC2CCCC2)cc2c(c1C=O)CC(O)OC2=O (stereo not drawn)	Receptor-type tyrosine-protein phosphatase S (PTPRS, Homo sapiens, UniProt Q13332)	enzyme activity, inhibitor, absorbance			0.6 to 0.7 µM
Cc1noc(-c2cc3cc(-c4nc(C(=O)NCC5CCOCC5)[nH]c4C)ccc3[nH]2)n1	MMP2	enzyme activity, inhibitor			> 20 µM
CC[Si](C#Cc1ccc2c(c1)C=C([N+](=O)[O-])C(C(F)(F)F)O2)(CC)CC (stereo not drawn)	P2RY6	calcium signal, antagonist			~1 µM
COc1cccc2sc(N(CCN3CCCC3)C(=O)c3ccc(Cl)s3)nc12	Trpc6	calcium signal, fluorescence			63.9 µM
Cc1noc(-c2cc3cc(-c4nc(C(N)=O)[nH]c4C)ccc3[nH]2)n1	MMP2	enzyme activity, inhibitor			> 20 µM
COc1cc(O)c(CC=C(C)C)c(O)c1C(=O)/C=C/c1ccc(O)cc1	CYP1B1	enzyme activity, inhibitor, fluorescence		15 min, pH 7.4	0.34 µM
Cc1c(C(=O)NN2CCCCC2)nc(-c2ccc(Cl)cc2Cl)n1-c1ccc(OS(=O)(=O)CCC(C)C)cc1	CNR2	GTPγS binding, antagonist		cell membranes	0.271 µM
COc1cc(N)c(Cl)cc1C(=O)CCC1CCN(CCNS(C)(=O)=O)CC1	ADRB2	ligand displacement, radioligand		cell membranes	62.6 µM
Cc1ccc(NC(=O)c2nc(-c3ccc(Cl)cc3Cl)n(-c3ccc(OS(=O)(=O)CCC(F)(F)F)cc3)c2C)nc1	CNR2	GTPγS binding, antagonist		cell membranes	0.4 µM
O=C(O)CSc1nnc(Br)n1-c1ccc(C2CC2)c2ccccc12	SLC22A2	transporter uptake, inhibitor	MDCK-II	5 min	> 300 µM
O=C(CCCCCCNC(=O)c1cnc(N(c2ccccc2)c2ccccc2Cl)nc1)NO	Polyamine deacetylase HDAC10 (HDAC10, Homo sapiens, UniProt Q969S8)	enzyme activity, inhibitor, fluorescence			2.52 µM
Cc1ccc(S(=O)(=O)N2C(=O)COC23C=CC(=O)C=C3)cc1	MMP2	enzyme activity, inhibitor, fluorescence			6.8 µM
CN(C)CCN(C(=O)c1ccc(Cl)s1)c1nc2ccccc2s1	Trpc6	calcium signal, fluorescence			15.1 µM
Nc1ccc(-c2ccncc2)cc1NC(=O)N1CCCC1	HDAC7	enzyme activity, inhibitor			> 33.3 µM
CC(C)c1nc(CN(C)C(=O)N[C@@H](CCN2CCOCC2)C(=O)N[C@H](CC[C@H](Cc2ccccc2)NC(=O)OCc2cncs2)Cc2ccccc2)cs1	SLC22A2	transporter uptake, inhibitor	MDCK-II		33 µM
